Assay results: ChEMBL document CHEMBL2417468, “4β-[4'-(1-(Aryl)ureido)benzamide]podophyllotoxins as DNA topoisomerase I and IIα inhibitors and apoptosis inducing agents” (2013)
Active and inactive are the calls of the source. The calls are words filed in the database; no cut-off is given here.

Experiments:
[1] = tested on: COLO 205; test: Induction of apoptosis in human COLO205 cells assessed as blebbing at 2 to 4 uM after 24 hrs by Hoechst staining-based confocal microscopic analysis; format: functional, cell-based
How it was run: (§1)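 Colo-205 cells on coverslips treated 24 h at 2 and 4 µM, 4% paraformaldehyde fixed 15 min, RNase-treated 30 min at 37 °C, Hoechst-stained; nuclear morphology (fragmentation, blebbing) by confocal microscopy versus untreated cells.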

[2] = tested on: COLO 205; test: Induction of apoptosis in human COLO205 cells assessed as DNA fragmentation at 2 to 4 uM after 24 hrs by Hoechst staining-based confocal microscopic analysis; format: functional, cell-based; how it was run: as §1
[3] = tested on: COLO 205; test: Induction of apoptosis in human COLO205 cells assessed as caspase-3 activation at 2 uM after 24 hrs by Western blotting analysis; format: functional, cell-based
How it was run: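 Colo-205 cells grown to 80% confluency, 2 µM final for 24 h; RIPA lysates with protease inhibitors, Bradford-quantified, 50 µg protein per lane on 12% SDS-PAGE, PVDF transfer, probed overnight at 4 °C for active caspase-3, β-actin as loading control, chemiluminescent detection.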

[4] = tested on: COLO 205; test: Induction of apoptosis in human COLO205 cells assessed as caspase-3 activation at 2 uM after 24 hrs by ELISA; format: functional, cell-based
How it was run: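 Colo-205 cells exposed 24 h at 2 µM; lysates in 2X reaction buffer with DTT plus caspase substrate, 1 h at 37 °C; fluorescence read at ex 400/em 505 nm; three independent experiments, mean ± S.D., versus untreated control.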

[5] = tested on: COLO 205; test: Cell cycle arrest in human COLO205 cells assessed as accumulation at G2/M phase at 2 uM after 24 hrs by propidium iodide staining-based FACS flow cytometric analysis (reference value: 29.52%); format: functional
[6] = tested on: COLO 205; test: Cell cycle arrest in human COLO205 cells assessed as accumulation at S phase at 2 uM after 24 hrs by propidium iodide staining-based FACS flow cytometric analysis (reference value: 4.21%); format: functional
[7] = tested on: COLO 205; test: Cell cycle arrest in human COLO205 cells assessed as accumulation at G0/G1 phase at 2 uM after 24 hrs by propidium iodide staining-based FACS flow cytometric analysis (reference value: 65.23%); format: functional
[8] = tested on: COLO 205; test: Cytotoxicity against human COLO205 cells assessed as reduction in cellular ATP level at 2 uM after 24 hrs by bioluminescence assay; format: functional, cell-based
How it was run: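 Colo-205 cells exposed 24 h at 2 µM, lysed in ice-cold RIPA, debris spun off at 4 °C; intracellular ATP in supernatant by luciferin-luciferase bioluminescence kit; three independent experiments, mean ± S.D., untreated control.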

[9] = tested on: COLO 205; test: Cytotoxicity against human COLO205 cells assessed as viable cells at 2 uM after 24 hrs by trypan blue exclusion assay; format: functional, cell-based
How it was run: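 Colo-205 cells treated 24 h at 1, 2 and 4 µM, trypsinised, mixed with 0.4% trypan blue (10 µl per 100 µl cells), counted on haemocytometer; percentage dead cells calculated; triplicate samples.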

[10] = tested on: MDA-MB-231; test: Cytotoxicity against human MDA-MB-231 cells assessed as cell viability at 2 to 4 uM after 24 hrs by MTT assay; format: functional, cell-based
How it was run: (§2)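 Colo-205 (RPMI, 10% FCS) and MDA-MB-231 (DMEM, 2 mM glutamax, 10% FCS, penicillin/streptomycin) seeded at 1 104 cells/well, 18 h preincubation; fresh medium with compound at 0.5, 1, 2 and 4 µM for 24 h at 37 °C; MTT 2 h, formazan solubilised, OD 570 nm; DMSO ≤0.25%, DMSO-only wells as untreated control.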

[11] = tested on: COLO 205; test: Cytotoxicity against human COLO205 cells assessed as cell viability at 2 to 4 uM after 24 hrs by MTT assay; format: functional, cell-based; how it was run: as §2
[12] = tested on: MDA-MB-231; test: Cytotoxicity against human MDA-MB-231 cells assessed as cell viability at <0.5 to 1 uM after 24 hrs by MTT assay; format: functional, cell-based; how it was run: as §2
[13] = tested on: COLO 205; test: Cytotoxicity against human COLO205 cells assessed as cell viability at <0.5 to 1 uM after 24 hrs by MTT assay; format: functional, cell-based; how it was run: as §2
[14] = tested on: SiHa; test: Growth inhibition of human SiHa cells after 48 hrs by sulforhodamine B assay; format: functional
[15] = tested on: A549; test: Growth inhibition of human A549 cells after 48 hrs by sulforhodamine B assay; format: functional; conditions: A549, 48 h
[16] = tested on: HOP-62; test: Growth inhibition of human HOP62 cells after 48 hrs by sulforhodamine B assay; format: functional; conditions: HOP-62, 48 h
[17] = tested on: COLO 205; test: Growth inhibition of human COLO205 cells after 48 hrs by sulforhodamine B assay; format: functional; conditions: COLO 205, 48 h
[18] = Growth inhibition of human DWD cells after 48 hrs by sulforhodamine B assay; format: functional
[19] = Growth inhibition of human Gurav cells after 48 hrs by sulforhodamine B assay; format: functional
[20] = tested on: KB; test: Growth inhibition of human KB cells after 48 hrs by sulforhodamine B assay; format: functional
[21] = tested on: ZR-75-1; test: Growth inhibition of human ZR-75-1 cells after 48 hrs by sulforhodamine B assay; format: functional; conditions: ZR-75-1, 48 h
[22] = target: T1, DNA topoisomerase 1 (Homo sapiens) (UniProt P11387); test: Inhibition of human topoisomerase 1-mediated relaxation of supercoiled pBR322 DNA at 2 uM after 30 mins by agarose gel electrophoresis
T1 sequence (whole entry): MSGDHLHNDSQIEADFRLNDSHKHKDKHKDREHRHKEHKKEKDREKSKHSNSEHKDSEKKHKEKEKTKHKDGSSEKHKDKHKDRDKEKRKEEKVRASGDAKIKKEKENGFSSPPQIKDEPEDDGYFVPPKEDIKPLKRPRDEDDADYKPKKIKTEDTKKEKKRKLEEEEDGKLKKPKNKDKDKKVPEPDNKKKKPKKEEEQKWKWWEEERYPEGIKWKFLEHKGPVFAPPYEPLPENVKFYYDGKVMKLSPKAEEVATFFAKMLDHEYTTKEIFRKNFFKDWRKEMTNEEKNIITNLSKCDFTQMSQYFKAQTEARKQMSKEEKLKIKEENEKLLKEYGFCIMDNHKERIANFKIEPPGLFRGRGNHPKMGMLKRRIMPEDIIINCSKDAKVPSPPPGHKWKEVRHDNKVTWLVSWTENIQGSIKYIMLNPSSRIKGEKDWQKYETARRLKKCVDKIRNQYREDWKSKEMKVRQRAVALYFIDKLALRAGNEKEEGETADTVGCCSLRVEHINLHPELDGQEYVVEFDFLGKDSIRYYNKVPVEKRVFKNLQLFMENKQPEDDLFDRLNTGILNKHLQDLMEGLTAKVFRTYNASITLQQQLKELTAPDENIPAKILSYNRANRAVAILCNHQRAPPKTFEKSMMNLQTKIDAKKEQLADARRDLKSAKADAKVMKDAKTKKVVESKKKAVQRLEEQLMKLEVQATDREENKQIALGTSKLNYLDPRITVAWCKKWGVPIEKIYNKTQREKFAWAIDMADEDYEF
How it was run: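 500 ng supercoiled pBR322 with 0.4 units recombinant human topoisomerase I, compound at 2 µM, 30 min at 37 °C in 10 mM Tris-HCl pH 7.9, 150 mM NaCl, 0.1% BSA, 1 mM spermidine, 5% glycerol; stopped with sarcosyl/dye; relaxation read on 1% agarose gel; camptothecin as reference.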

[23] = target: DNA topoisomerase 2-alpha (Homo sapiens) (UniProt P11388); test: Inhibition of human topoisomerase 2alpha-mediated relaxation of supercoiled pBR322 DNA at 2 uM after 30 mins by agarose gel electrophoresis
Sequence of DNA topoisomerase 2-alpha (Homo sapiens) (P11388 whole entry): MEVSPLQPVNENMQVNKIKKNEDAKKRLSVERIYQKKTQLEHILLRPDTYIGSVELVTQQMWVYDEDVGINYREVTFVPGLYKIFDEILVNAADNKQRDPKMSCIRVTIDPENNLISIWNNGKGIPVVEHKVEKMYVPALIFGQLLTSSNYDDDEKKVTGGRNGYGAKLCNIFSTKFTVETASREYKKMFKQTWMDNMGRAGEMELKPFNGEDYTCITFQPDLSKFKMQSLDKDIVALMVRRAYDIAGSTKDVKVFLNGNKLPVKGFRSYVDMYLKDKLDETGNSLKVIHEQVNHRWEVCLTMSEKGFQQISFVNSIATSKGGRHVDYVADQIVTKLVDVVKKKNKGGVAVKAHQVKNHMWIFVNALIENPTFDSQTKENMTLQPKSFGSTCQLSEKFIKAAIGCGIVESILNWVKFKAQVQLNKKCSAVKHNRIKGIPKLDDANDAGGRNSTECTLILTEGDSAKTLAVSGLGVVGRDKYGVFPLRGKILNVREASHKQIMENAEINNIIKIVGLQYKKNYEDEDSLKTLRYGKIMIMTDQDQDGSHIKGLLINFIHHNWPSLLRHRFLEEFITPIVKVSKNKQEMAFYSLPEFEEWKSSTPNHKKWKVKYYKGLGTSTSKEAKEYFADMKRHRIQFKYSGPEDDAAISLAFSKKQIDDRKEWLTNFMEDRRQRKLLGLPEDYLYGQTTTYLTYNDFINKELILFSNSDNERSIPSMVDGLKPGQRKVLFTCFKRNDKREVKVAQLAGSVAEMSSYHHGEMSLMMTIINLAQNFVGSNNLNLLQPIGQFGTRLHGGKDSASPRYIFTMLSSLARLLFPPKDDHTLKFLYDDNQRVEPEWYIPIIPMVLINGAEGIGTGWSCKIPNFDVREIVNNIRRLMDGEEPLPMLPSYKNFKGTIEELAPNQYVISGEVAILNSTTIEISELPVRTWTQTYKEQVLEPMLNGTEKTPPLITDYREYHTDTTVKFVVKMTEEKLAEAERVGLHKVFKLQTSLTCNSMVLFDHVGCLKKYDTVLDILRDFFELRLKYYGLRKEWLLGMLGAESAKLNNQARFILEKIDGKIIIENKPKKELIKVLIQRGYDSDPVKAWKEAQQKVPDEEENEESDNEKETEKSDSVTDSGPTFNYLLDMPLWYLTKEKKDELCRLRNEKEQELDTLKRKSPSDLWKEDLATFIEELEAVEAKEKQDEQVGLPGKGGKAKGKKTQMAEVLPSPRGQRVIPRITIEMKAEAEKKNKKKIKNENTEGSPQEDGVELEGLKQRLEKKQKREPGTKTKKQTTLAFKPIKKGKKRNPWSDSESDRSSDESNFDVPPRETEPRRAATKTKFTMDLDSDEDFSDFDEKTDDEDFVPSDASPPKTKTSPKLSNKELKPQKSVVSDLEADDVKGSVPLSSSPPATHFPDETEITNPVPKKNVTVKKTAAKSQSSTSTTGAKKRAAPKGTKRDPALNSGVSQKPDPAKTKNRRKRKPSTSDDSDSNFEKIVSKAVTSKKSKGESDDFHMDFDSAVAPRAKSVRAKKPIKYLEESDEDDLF
How it was run: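 Purified human topoisomerase IIα (4 units) with 200 ng supercoiled pBR322 and compound at 2 µM, 30 min at 30 °C in 10 mM Tris-HCl pH 7.9, 50 mM NaCl, 5 mM MgCl2, 1 mM EDTA, 1 mM ATP, 15 µg/mL BSA; EDTA-stopped; 1% agarose gel in TAE, ethidium bromide, UV visualisation.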

[24] = tested on: A2780; test: Growth inhibition of human A2780 cells after 48 hrs by sulforhodamine B assay; format: functional; conditions: A2780, 48 h
[25] = tested on: MCF7; test: Growth inhibition of human MCF7 cells after 48 hrs by sulforhodamine B assay; format: functional; conditions: MCF7, 48 h

Row | Compound | Activity [1] | Activity [2] | Activity [3] | Activity [4] | Activity [5] | Percent of cells in S phase [6] | Activity [7] | Activity [8] | Activity [9] | Activity [10] | Activity [11] | Activity [12] | Activity [13] | GI50 [14] | GI50 [15] | GI50 [16] | GI50 [17] | GI50 [18] | GI50 [19] | GI50 [20] | also measured
1 | COc1cc([C@@H]2c3cc4c(cc3[C@@H](O[C@@H]3O[C@@H]5CO[C@@H](C)O[C@H]5[C@H](O)[C@H]3O)[C@H]3COC(=O)[C@H]23)OCO4)cc(OC)c1O [ETOPOSIDE] | Active | Active | Active | Active | 49.63% | 7.36% | 42.68% | Active | Active | Active | Active | inactive | inactive | 3110 nM | 3080 nM | 800 nM | 130 nM | 620 nM | 510 nM | 310 nM | GI50 [21]: 200 nM
2 | COc1cc([C@@H]2c3cc4c(cc3[C@@H](NC(=O)c3ccc(NC(=O)Nc5ccc(Cl)cc5)cc3)[C@H]3COC(=O)[C@H]23)OCO4)cc(OC)c1OC | Active | Active | Active | Active | 17.06% | 4.83% | 78.12% | Active | Active | Active | Active | inactive | inactive | inactive | 2140 nM | 170 nM | 10 nM | 100 nM | 1970 nM | inactive | inhibition [22]: Active; Inhibition of relaxation (qualitative call) [23]: Active; GI50 [24]: 2200 nM; GI50 [25]: 110 nM; GI50 [21]: 130 nM
